ChEMBL document CHEMBL3297649, “Structure-activity relationships of privileged structures lead to the discovery of novel biased ligands at the dopamine D₂ receptor” (J Med Chem, 2014)
Active and inactive are the calls of the source. The rule behind the calls is not given here.

How the values were obtained:
[1] = biological target: T1, D(2) dopamine receptor (Homo sapiens, UniProt P14416); test: Displacement of [3H]spiperone from human D2L receptor expressed in FlpIn CHO cell membrane after 3 hrs by liquid scintillation counting analysis; type: cell membranes
Procedure, shortened: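 Membranes from D2L FlpIn CHO cells, 3 μg, with 0.05 nM [3H]spiperone, 100 μM GppNHp and varied competitor in 20 mM HEPES, 100 mM NaCl, 6 mM MgCl2, 1 mM EGTA, 1 mM EDTA, pH 7.4, 3 h at 37 °C. Filtered on GF/B, washed in ice-cold saline, counted by liquid scintillation. Three experiments in duplicate.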

[2] = biological target: T1, D(2) dopamine receptor; test: Competitive antagonist activity at human D2L receptor expressed in FlpIn CHO cells assessed as inhibition of dopamine-induced ERK1/2 phosphorylation treated for 30 mins prior to dopamine stimulation for 5 mins by AlphaScreen assay; type: cell-based
Procedure, shortened: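 Human D2L FlpIn CHO cells serum-starved overnight. Inhibitor at a range of dilutions for 30 min at 37 °C, then 10 nM dopamine for 5 min. Lysed; phospho-ERK1/2 detected by AlphaScreen. pIC50 taken from inhibition curves; three to four experiments in duplicate.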

[3] = Retention time of the compound by HPLC analysis; type: physicochemical
Procedure, shortened: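 Reverse-phase C8 column, 0.1% TFA/water vs 0.1% TFA/80% MeOH; 100% A 10 min, 80% B over 2 min, back to 100% A over 10 min; 1 mL/min, detection at 214 nm.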

[4] = biological target: T1, D(2) dopamine receptor; settings: CHO
[5] = biological target: T1, D(2) dopamine receptor; settings: CHO; remark: listed apart in the source
[6] = biological target: T1, D(2) dopamine receptor; test: Partial agonist activity at human D2L receptor expressed in FlpIn CHO cells assessed as induction of ERK1/2 phosphorylation by AlphaScreen assay; type: cell-based
Procedure, shortened: (§1)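 Stable human D2L FlpIn CHO cells serum-starved overnight, then given concentration series of agonist at 37 °C for 5–10 min, the per-compound peak time from time-course runs. Lysed with SureFire buffer and pERK1/2 detected by AlphaScreen. Three-parameter logistic fit gives pEC50; Emax as % of maximal dopamine response. Three to four experiments in duplicate.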

[7] = biological target: T1, D(2) dopamine receptor; settings: CHO; remark: listed apart in the source
[8] = biological target: T1, D(2) dopamine receptor; test: Partial agonist activity at human D2L receptor expressed in FlpIn CHO cells assessed as induction of ERK1/2 phosphorylation by AlphaScreen assay relative to dopamine; type: cell-based; procedure, shortened: as §1
[9] = biological target: T1, D(2) dopamine receptor; settings: CHO; remark: listed apart in the source
[10] = biological target: T1, D(2) dopamine receptor; test: Agonist activity at human D2L receptor expressed in FlpIn CHO cells assessed as induction of ERK1/2 phosphorylation by AlphaScreen assay relative to dopamine; type: cell-based
Procedure, shortened: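 FlpIn CHO cells stably expressing human D2L receptor, seeded at 50 000 cells/well, serum-starved overnight. Ligands added at 37 °C for 5−10 min, time set per ligand from prior time-course runs. Lysed in SureFire buffer; phospho-ERK1/2 read by AlphaScreen. Curves fitted to three-parameter logistic; Emax as % of dopamine maximum. Three to four experiments in duplicate.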

[11] = biological target: T1, D(2) dopamine receptor; test: Agonist activity at human D2L receptor expressed in FlpIn CHO cells assessed as induction of ERK1/2 phosphorylation by AlphaScreen assay; type: cell-based
[12] = biological target: T1, D(2) dopamine receptor; test: Agonist activity at human D2L receptor expressed in FlpIn CHO cells assessed as inhibition of forskolin-stimulated cAMP production treated for 30 mins by AlphaScreen assay; type: functional, cell-based
[13] = biological target: T1, D(2) dopamine receptor; test: Agonist activity at human D2L receptor expressed in FlpIn CHO cells assessed as inhibition of forskolin-stimulated cAMP production treated for 30 mins by AlphaScreen assay relative to dopamine; type: functional, cell-based
Procedure, shortened: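 D2L-expressing FlpIn CHO cells grown overnight, then preincubated 45 min in HBSS stimulation buffer (1 mg/mL BSA, 0.5 mM IBMX, 5 mM HEPES, pH 7.4). Agonist and 300 nM forskolin added together for 30 min at 37 °C. Stopped with ice-cold ethanol, dried, lysed in detection buffer; cAMP measured by AlphaScreen. Operational-model fit gives log(τ/KA); n = 4.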

[14] = biological target: T1, D(2) dopamine receptor; test: Agonist activity at human D2L receptor expressed in FlpIn CHO cells assessed as induction of ERK1/2 phosphorylation at 10 uM by AlphaScreen assay; type: cell-based
Procedure, shortened: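 Time-course ERK1/2 phosphorylation screen at 10 μM in FlpIn CHO cells stably expressing human D2L, seeded 50 000 cells/well, serum-starved overnight. Compounds applied at 37 °C over a time course to find peak stimulation time. Stimulation stopped by SureFire lysis, 5 min shaking at room temperature, lysate read by AlphaScreen.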

[15] = biological target: T1, D(2) dopamine receptor; settings: CHO, at 10 µM
[16] = biological target: T1, D(2) dopamine receptor; test: Antagonist activity at human D2L receptor expressed in FlpIn CHO cells assessed as inhibition of dopamine-induced ERK1/2 phosphorylation treated for 30 mins prior to dopamine stimulation for 5 mins by AlphaScreen assay; type: cell-based
Procedure, shortened: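 D2L-FlpIn CHO cells serum-starved overnight. Compound serial dilutions preincubated 30 min at 37 °C, then 10 nM dopamine added for 5 min. Lysed in SureFire buffer, pERK1/2 read by AlphaScreen. pIC50 is the mean of three to four separate experiments run in duplicate.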

T1 sequence (P14416 whole entry): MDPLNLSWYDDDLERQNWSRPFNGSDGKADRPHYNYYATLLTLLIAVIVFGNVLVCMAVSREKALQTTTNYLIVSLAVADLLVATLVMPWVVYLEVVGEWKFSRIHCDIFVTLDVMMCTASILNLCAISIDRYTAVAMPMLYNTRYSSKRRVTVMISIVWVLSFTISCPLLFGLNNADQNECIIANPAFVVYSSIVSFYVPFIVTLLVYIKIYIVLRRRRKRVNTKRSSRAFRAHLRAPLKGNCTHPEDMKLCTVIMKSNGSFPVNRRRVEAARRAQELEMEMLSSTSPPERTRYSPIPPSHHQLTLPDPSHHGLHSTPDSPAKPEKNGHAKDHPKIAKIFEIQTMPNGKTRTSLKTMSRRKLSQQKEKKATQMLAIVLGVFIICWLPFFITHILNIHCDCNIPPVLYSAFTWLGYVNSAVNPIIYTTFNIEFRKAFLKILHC

COc1ccccc1N1CCN(CCCCNC(=O)c2sc3nc(OC)c(Cl)c(C)c3c2N)CC1 gave a Ki [1] of 6.3 nM, a Kb [2] of 490 nM and a pKb [2] of 6.31. For the same compound, the Retention_time [3] was 9.3 min.

Compound OC1(c2ccc(Cl)cc2)CCNCC1 has a Ki [1] of 9090 nM.

Clc1cccc(N2CCNCC2)c1Cl showed a Ki [1] of 1160 nM.

Work on COc1ccccc1N1CCN(CCNC(=O)c2sc3nc(OC)c(Cl)c(C)c3c2N)CC1 yielded a Ki [1] of 48.3 nM, a Kb [2] of 355 nM and a pKb [2] of 6.45.

COc1ccccc1N1CCN(CCCCCNC(=O)c2sc3nc(OC)c(Cl)c(C)c3c2N)CC1 gave a log(activity) [4] of -0.26, a pKA [5] of 7.47 and an EC50 [6] of 2.69 nM. It also gave a Ki [1] of 3.5 nM, a pKA [7] of 8.86 and an Emax [8] of 17%. For the same compound, the log(activity) [9] was -0.65 and the Retention_time [3] was 9.84 min.

Work on Cc1cc(C)c2c(N)c(C(=O)NCCCCCN3CCN(c4cccc(Cl)c4Cl)CC3)sc2n1 yielded a log(activity) [4] of -0.06, a pKA [5] of 9 and a Ki [1] of 11.2 nM. For the same compound, the Emax [10] was 13%, the pKA [7] was 7.9 and the EC50 [11] was 13.2 nM. It also gave a log(activity) [9] of -0.78, an EC50 [12] of 0.3 nM and an Emax [13] of 50%. It also gave a Retention_time [3] of 10.13 min.

For CC(C)(C)OC(=O)NCCCCCN1CCC(O)(c2ccc(Cl)cc2)CC1, the Ki [1] was 2050 nM and the Activity [14] was “inactive”.

With COc1ccccc1N1CCN(CCCCCCNC(=O)OC(C)(C)C)CC1 the inhibition [15] was “Active”, the Ki [1] was 74.8 nM and the IC50 [16] was 3.98 nM.

Work on COc1ccccc1N1CCN(CCCNC(=O)OC(C)(C)C)CC1 yielded an EC50 [6] of 0.39 nM, a Ki [1] of 16.1 nM and an Emax [8] of 31%. For the same compound, the Activity [14] was “inactive” and the Retention_time [3] was 7.74 min.

In the case of CC(C)(C)OC(=O)NCCN1CCC(O)(c2ccc(Cl)cc2)CC1, the Ki [1] is reported as 2750 nM, the Activity [14] is reported as “inactive” and the Retention_time [3] is reported as 7.68 min.

Compound COc1nc2sc(C(=O)NCCCCCN3CCN(c4cccc(Cl)c4Cl)CC3)c(N)c2c(C)c1Cl has a log(activity) [4] of 0.28, a Ka [5] of 58.9 nM and a pKA [5] of 6.89. It also gave a Ki [1] of 15.5 nM, an Emax [10] of 17% and a pKA [7] of 7.1. It also gave an EC50 [11] of 87.6 nM, a log(activity) [9] of -0.65 and an Emax [13] of 71%. The Retention_time [3] was 11.66 min.

With COc1ccccc1N1CCN(CCCCCCNC(=O)c2sc3nc(OC)c(Cl)c(C)c3c2N)CC1 the EC50 [6] was 5.49 nM, the Ki [1] was 0.6 nM and the Emax [8] was 14%.

In the case of CC(C)(C)OC(=O)NCCCN1CCC(O)(c2ccc(Cl)cc2)CC1, the Ki [1] is reported as 1350 nM and the Activity [14] is reported as “inactive”.

Work on Cc1cc(C)c2c(N)c(C(=O)NCCCCCCN3CCC(O)(c4ccc(Cl)cc4)CC3)sc2n1 yielded a Ki [1] of 975 nM and a Retention_time [3] of 8.39 min.

Cc1cc(C)c2c(N)c(C(=O)NCCCN3CCC(O)(c4ccc(Cl)cc4)CC3)sc2n1 gave a Ki [1] of 1700 nM.

COc1ccccc1N1CCN(CCCCCNC(=O)c2sc3nc(C)cc(C)c3c2N)CC1 gave a log(activity) [4] of -0.42, a pKA [5] of 8.84 and a Ki [1] of 9.1 nM. For the same compound, the Emax [13] was 33% and the Retention_time [3] was 8.89 min.

For CC(C)(C)OC(=O)NCCCCCCN1CCC(O)(c2ccc(Cl)cc2)CC1, the Ki [1] was 902 nM, the Activity [14] was “inactive” and the Retention_time [3] was 8.77 min.

Compound Cc1cc(C)c2c(N)c(C(=O)NCCCCN3CCC(O)(c4ccc(Cl)cc4)CC3)sc2n1 has a Ki [1] of 2250 nM.

Compound CC(C)(C)OC(=O)NCCCCCN1CCN(c2cccc(Cl)c2Cl)CC1 has a log(activity) [4] of 0.43, a pKA [5] of 7.73 and a Ki [1] of 42.6 nM. It also gave a pKA [7] of 7.14, a log(activity) [9] of -0.51 and a Retention_time [3] of 10.43 min.

Cc1cc(C)c2c(N)c(C(=O)NCCN3CCC(O)(c4ccc(Cl)cc4)CC3)sc2n1 gave a Ki [1] of 910 nM and a Retention_time [3] of 8.06 min.

For COc1ccccc1N1CCN(CCCCNC(=O)OC(C)(C)C)CC1, the EC50 [6] was 0.6 nM, the Ki [1] was 18.9 nM and the Emax [8] was 13%. For the same compound, the Activity [14] was “inactive”.

COc1ccccc1N1CCN(CCCCCNC(=O)OC(C)(C)C)CC1 showed a log(activity) [4] of 0.19, a pKA [5] of 7.06 and an EC50 [6] of 1.43 nM. For the same compound, the Ki [1] was 12.1 nM, the pKA [7] was 8.77 and the Emax [8] was 19%. The log(activity) [9] was -0.67, the Activity [14] was “inactive” and the Retention_time [3] was 10.43 min.

Work on NCCc1ccc(O)c(O)c1 yielded a pKA [7] of 7.98 and a log(activity) [9] of 0.79.

With Cc1cc(C)c2c(N)c(C(=O)NCCCCCN3CCC(O)(c4ccc(Cl)cc4)CC3)sc2n1 the Ki [1] was 1980 nM.

COc1ccccc1N1CCN(CCCNC(=O)c2sc3nc(OC)c(Cl)c(C)c3c2N)CC1 gave a Ki [1] of 19.5 nM, a Kb [2] of 741 nM and a pKb [2] of 6.13.

In the case of CC(C)(C)OC(=O)NCCCCN1CCC(O)(c2ccc(Cl)cc2)CC1, the Ki [1] is reported as 2110 nM and the Activity [14] is reported as “inactive”.

In the case of COc1ccccc1N1CCNCC1, the inhibition [15] is reported as “Active”, the Ki [1] is reported as 4110 nM and the Kb [2] is reported as 479 nM. For the same compound, the pKb [2] was 6.32, the IC50 [16] was over 1000 nM and the pIC50 ([16]; cho) was under 6.
